# Measurements: article PMC4303873 (Scientific Reports, 2015)
# How the values were obtained:
# [1] = test system: ICR male mice; assay: Acute oral toxicity study in mice; format: in vivo
# In short: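 ICR male mice (Crl:CD1), 24 animals randomized into 4 groups of six. Single oral gavage at 1500, 3000 or 6000 mg/kg, or vehicle (4% Tween 80 in water for injection), at 20 ml/kg adjusted to pre-dose body weight. Mortality checked twice daily and clinical signs once daily, SD3–SD14. Body weight taken SD1, SD8 and SD15. Gross necropsy of thoracic and abdominal cavities on SD15.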
# [2] = biological target: mushroom tyrosinase; assay: Mushroom tyrosinase inhibition assay and IC50 determination; format: biochemical
# [3] = test system: zebrafish embryos; assay: Zebrafish in vivo assay; conditions: for decrease of pigmentation level of zebrafish: 50 μM, 9 to 57 hpf (48 h exposure)
# In short: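 Synchronized zebrafish embryos, three per well in 200 μl embryo medium. Test compound solutions (in 1% DMSO), 10–50 μM, added from 9 to 57 hpf (48 h exposure). […] At 57 hpf, embryos anesthetized in tricaine, mounted in 1% methyl cellulose and photographed under a stereomicroscope. Body pigmentation scored by phenotype and by image pixel measurement.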
# [4] = test system: Normal human epidermal melanocytes; assay: Cell viability; format: cell-based; conditions: concentration ranging from 0 to 50 μM
# In short: (§1)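 Normal human epidermal melanocytes grown in Medium 254 with HMGS. Confluent cells trypsinized, resuspended in Melanocyte Growth Medium M2 and seeded at 2 × 10^4 cells/well. After 24 h, exposed to test compound at 5 or 50 μM at 37°C for 72 h. […] Viability read by MTT.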
# [5] = Cell viability; format: cell-based, human; conditions: human, normal human epidermal melanocytes
# In short: as §1
# [6] = test system: Normal human epidermal melanocytes; assay: Melanin quantification assay in normal human melanocytes; format: cell-based; conditions: 50 μM, 72 hours
# In short: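 Normal human epidermal melanocytes in Medium 254 with HMGS, trypsinized into M2 medium and seeded at 1 × 10^5 cells/well. After 24 h, treated for 72 h at 37°C. […] Cell pellets dissolved in 1N NaOH at 70°C for 1 h and spun at 10,000 × g for 10 min. Supernatant OD405 measured.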
compound,measurement,setting,value
"Oc1ccc(CSCc2ccc(O)cc2)cc1 [T1, bis(4-hydroxybenzyl)sulfide]",dose with no adverse toxic effects,"[1]; ICR mice, single oral dose",up to 6000 mg/kg
same,body weight and body gain versus control mice,"[1]; single oral dose 1500, 3000, and 6000 mg/kg",no difference
same,death and clinical symptoms,"[1]; single oral dose 1500, 3000, and 6000 mg/kg, 14 days observation",no death and abnormal clinical symptom
same,gross lesions at necropsy,"[1]; single oral dose 1500, 3000, and 6000 mg/kg, SD15",no observable gross lesion
same,Ki,[2]; Dixon plot,58 ± 6 nM
same,type of inhibition,[2]; Dixon plot,strong competitive inhibitor
same,IC50,"[2]; L-tyrosine substrate, dopachrome at 475 nm, triplicate",530 nM
same,decrease of pigmentation level of zebrafish,[3],about 41.4%
same,decrease of pigmentation relative to kojic acid,[3]; both at 50 μM,3 fold
same,adverse side effects in zebrafish,"[3]; zebrafish, in vivo",without any adverse side effects
same,cytotoxicity to normal human melanocyte cells,[4],non-cytotoxic
same,"viability at 72 h, 5 µM",[5],99.2%
same,"viability at 72 h, 50 µM",[5],97.2%
"O=c1cc(CO)occ1O [kojic acid, reference compound]",decrease of melanin content,[6],very few or no melanin content decrease
same,decrease of pigmentation level of zebrafish,[3],12.9%
OC[C@H]1O[C@H](Oc2ccc(O)cc2)[C@H](O)[C@@H](O)[C@@H]1O [α-arbutin],decrease of melanin content,[6],very few or no melanin content decrease
OC[C@H]1O[C@@H](Oc2ccc(O)cc2)[C@H](O)[C@@H](O)[C@@H]1O [β-arbutin],decrease of melanin content,[6],very few or no melanin content decrease
